For orientation: viability means a read-out of living cells in per cent, often relative to untreated cells. As a reminder, the inhibition is the change of the read-out against control, counted positive when it falls.

The source made the active and inactive calls.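 The calls were made as follows, unless noted: active = Her2 level under about 52% in both replicate screens, with viability over 70% of control (limit read from the data); inconclusive = Her2 under the limit in one screen only, or viability under 70%; inactive = Her2 level above the set limit.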

Experiment [1] is described as follows: Her2 expression decrease, cell viability multiplex – SKBR3 breast tumor cells, AlphaScreen, ATP viability, primary screen (AID 461).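 As to Her2 level: lower value means less Her2 protein in the cells.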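 As to viability: percent of carrier control wells set as 100% viability.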 The following applies: SKBR3 Her2 protein level, 18-24 h, measured here: SKBR3 viability, ATP luminescence, at 10 µM. In general terms: Alpha assays give light when donor and acceptor beads are brought close together.
The target of experiment [2] is Receptor tyrosine-protein kinase erbB-2 (Homo sapiens) (UniProt P04626). The experiment is described as above. The following applies: 18-24 h, at 10 µM, stronger effect = lower value.
Sequence of Receptor tyrosine-protein kinase erbB-2 (Homo sapiens) (P04626 whole entry, looked up): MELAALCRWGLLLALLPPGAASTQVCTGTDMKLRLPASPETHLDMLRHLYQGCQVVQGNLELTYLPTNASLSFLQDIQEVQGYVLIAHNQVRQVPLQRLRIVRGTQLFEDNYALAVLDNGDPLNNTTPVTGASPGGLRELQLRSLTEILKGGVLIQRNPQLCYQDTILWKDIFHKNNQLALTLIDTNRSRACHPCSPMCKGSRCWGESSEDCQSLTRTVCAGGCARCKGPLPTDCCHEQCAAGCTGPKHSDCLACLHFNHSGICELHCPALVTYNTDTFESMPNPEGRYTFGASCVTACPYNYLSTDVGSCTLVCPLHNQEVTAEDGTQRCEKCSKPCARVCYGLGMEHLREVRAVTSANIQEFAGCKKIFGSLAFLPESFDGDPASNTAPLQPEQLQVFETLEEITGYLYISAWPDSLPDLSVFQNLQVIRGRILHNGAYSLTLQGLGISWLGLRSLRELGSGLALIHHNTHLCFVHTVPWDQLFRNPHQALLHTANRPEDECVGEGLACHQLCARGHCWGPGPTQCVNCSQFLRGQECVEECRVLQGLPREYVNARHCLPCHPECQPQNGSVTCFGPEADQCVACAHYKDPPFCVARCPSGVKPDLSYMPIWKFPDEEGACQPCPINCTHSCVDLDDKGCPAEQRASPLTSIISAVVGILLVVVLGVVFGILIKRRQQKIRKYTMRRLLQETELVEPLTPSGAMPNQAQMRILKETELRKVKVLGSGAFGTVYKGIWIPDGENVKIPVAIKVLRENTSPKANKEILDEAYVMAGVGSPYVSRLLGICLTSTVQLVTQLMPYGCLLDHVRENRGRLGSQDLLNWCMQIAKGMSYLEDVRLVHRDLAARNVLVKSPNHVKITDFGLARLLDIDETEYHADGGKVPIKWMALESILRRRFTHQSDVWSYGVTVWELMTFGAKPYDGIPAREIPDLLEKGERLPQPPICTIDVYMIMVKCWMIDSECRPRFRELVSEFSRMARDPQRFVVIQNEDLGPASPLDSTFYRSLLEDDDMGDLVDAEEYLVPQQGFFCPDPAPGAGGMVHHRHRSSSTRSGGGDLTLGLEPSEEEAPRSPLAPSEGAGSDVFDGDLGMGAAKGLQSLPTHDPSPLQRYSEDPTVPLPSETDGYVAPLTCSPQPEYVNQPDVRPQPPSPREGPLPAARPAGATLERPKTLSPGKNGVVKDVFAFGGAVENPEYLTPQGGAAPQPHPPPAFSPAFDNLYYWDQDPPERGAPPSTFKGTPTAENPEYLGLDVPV
Experiment [3] in a line: reduced viability of SK-BR-3 breast cancer cells – cell-based, 24 h, human, pilot screen (AID 572;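 active = viability at or below 10% of carrier control in both of two separate runs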;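 also: compound exposure lasted between 18 and 24 h rather than exactly 24 h; 100% = carrier-treated control wells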). The following applies: SK-BR-3 viability, CellTiter-Glo luminescence, at 10 µM, stronger effect = lower value.
A short description of experiment [4]: HUVEC growth inhibition – cell-based, human, primary screen (AID 575;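 active = viability at or below 30% in both replicate assays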;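 also: 100% = median of untreated cell wells with 0.1% DMSO on each plate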). Particulars: HUVEC proliferation, CellTiter-Glo luminescence, 72 h; at 10 µM; stronger effect = lower value. The method in brief:
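Test system: HUVEC primary cells. Quantity: 1250 endothelial cells in each well. Dosing: single-point 10 µM, DMSO 0.1% final. Incubation: 72 h treatment at 37 °C. Measured by: CTG luminescence. Control set: DMSO cell controls and MePR drug controls. Plate: collagen-coated 384-well format.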

The nature of experiment [5]: H69AR cell proliferation blockers – human, duplicate replicates, primary screen (AID 580;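 active = viability at or under a set limit in both replicates, limit being median viability minus 3 SD, cut at about 48% in these data, passing the limit was not always enough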;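 also: 100% = mean luminescence of untreated wells and 0% = no signal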). Particulars: H69AR lung tumor cells viability, ATP luminescence, 72 h; at 10 µM; stronger effect = lower value.
Experiment [6] can be described thus: MRP1 drug-resistance reversers in H69AR cells – cell-based, doxorubicin co-treatment, pilot screen (AID 601;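 active = viability loss from added drug above about 55%, and viability with drug at most 40%, in both replicates, limit read from the data, passing the limit was not always enough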). The following applies: CellTiter-Glo, 72 h, at 10 µM; for differential viability (reversal): stronger effect = higher value. (Cellular ATP, detected with luciferase, serves as a proxy for viable cell number.)
Experiment [7] is described as follows: yeast transport mutant growth inhibition pilot in 384-well plates, post-Golgi transport modulator project (AID 636; in the data active = inhibition above about 31%). The following applies: absorbance 615 nm, about 18 h, stronger effect = higher value.
Experiment [8] can be described thus: growth suppression of yeast trafficking mutant, preliminary HTS, modulators of trafficking downstream of Golgi apparatus project, 1536-format plate, OD 615 nm (AID 637; in the data active = inhibition above about 30%). The following applies: yeast transport mutant growth, absorbance 615 nm, 18 h; stronger effect = higher value.
Setting [9] is: H69AR cells + 2 uM doxorubicin, measured here: viability with 2 uM doxorubicin, stronger effect = lower value.
The mark [10] stands for this setting: H69AR cells, compound alone cytotoxicity.

In the case of `COc1ccccc1-n1c(SCC(=O)Nc2ccc3c(c2)OCO3)nc2c(c1=O)SCC2`, the viability in experiment [1] is 82.5%; in experiment [3], 82.5% (inactive); in experiment [4], 85% (inactive); in experiment [5], 87.4% (inactive); in experiment [6] (setting [9]) it was 86.7%; in experiment [6] (setting [10]) it was 87.4%. The Her2 level in experiment [2] is 112% (inactive). The differential viability (reversal) in experiment [6] (H69AR cells + 2 uM doxorubicin) is 0.71% (inactive). The inhibition in experiment [7] is -0.55% (inactive); in experiment [8] it was 23.5% (inactive).

On to `O=C(CSc1nnc(SCc2ccc(Cl)cc2)s1)N1CCN(C(=O)c2ccco2)CC1`, for which the viability is 80.5% in experiment [1]; 80.5% (inactive) in experiment [3]; 70.3% (inactive) in experiment [4]; 100% (inactive) in experiment [5]; 89.2% in experiment [6] (setting [9]); 100% in experiment [6] (setting [10]). For the same compound, the Her2 level in experiment [2] is 93% (inactive). Further, in experiment [6] (H69AR cells + 2 uM doxorubicin), the differential viability (reversal) is 10.9% (inactive). Besides, the inhibition is -8.36% (inactive) in experiment [7] and -5.56% (inactive) in experiment [8].

Consider `Cc1ccc(CNC(=O)C2CC(=O)OC23CCCC3)c(C)c1` (stereo not given), for which the viability in experiment [1] was 86%; in experiment [3], 86% (inactive); in experiment [4], 96.5% (inactive); in experiment [5], 106% (inactive); in experiment [6] (setting [9]), 94.1%; in experiment [6] (setting [10]) it was 106%. Besides, the Her2 level in experiment [2] was 100% (inactive). The differential viability (reversal) in experiment [6] (H69AR cells + 2 uM doxorubicin) was 12.3% (inactive). The figures for the inhibition in experiment [7] and in experiment [8] were -5.89% (inactive) and 3.17% (inactive), respectively.

Take `CCOC(=O)C(NC(=O)CC)(Nc1ccc(S(=O)(=O)Nc2onc(C)c2C)cc1)C(F)(F)F` (stereo not given): the viability in experiment [1] is 116%; in experiment [3], 116% (inactive); in experiment [4], 102% (inactive); in experiment [5] it was 106% (inactive); in experiment [6] (setting [9]), 97%; in experiment [6] (setting [10]) it was 106%. Besides, the Her2 level in experiment [2] is 97.5% (inactive). In experiment [6] (H69AR cells + 2 uM doxorubicin), the differential viability (reversal) was 8.86% (inactive). For the same compound, the inhibition in experiment [7] was -3.77% (inactive); in experiment [8], -0.48% (inactive).

As for `COc1ccc(OC)c(C(=O)CSc2nc3ncccc3[nH]2)c1`, the viability is 94% in experiment [1]; 94% (inactive) in experiment [3]; 96.6% (inactive) in experiment [4]; 88.9% (inactive) in experiment [5]; 81.1% in experiment [6] (setting [9]); 88.9% in experiment [6] (setting [10]). The Her2 level in experiment [2] is 108% (inactive). In experiment [6] (H69AR cells + 2 uM doxorubicin), the differential viability (reversal) was 7.8% (inactive). Besides, the inhibition in experiment [7] was -1.17% (inactive); in experiment [8], 12.5% (inactive).

Turning to `COCCn1c(CN(Cc2ccccc2)Cc2ccccc2)nc2c1c(=O)n(C)c(=O)n2C`, the viability in experiment [1] was 81%; in experiment [3], 81% (inactive); in experiment [4], 81.2% (inactive); in experiment [5], 81.2% (inactive); in experiment [6] (setting [9]) it was 93%; in experiment [6] (setting [10]) it was 81.2%. Further, the Her2 level in experiment [2] is 96% (inactive). In experiment [6] (H69AR cells + 2 uM doxorubicin), the differential viability (reversal) was -11.8% (inactive). Further, the results for the inhibition in experiment [7] and in experiment [8] were -1.87% (inactive) and 1.5% (inactive), respectively.

Consider `COc1ccc(CCNc2oc(-c3ccco3)nc2C#N)cc1`, for which the viability in experiment [1] is 95%; in experiment [3], 95% (inactive); in experiment [4], 96.7% (inactive); in experiment [5], 94.6% (inactive); in experiment [6] (setting [9]) it was 98.3%; in experiment [6] (setting [10]), 94.6%. Further, the Her2 level in experiment [2] was 81.5% (inactive). Also, the differential viability (reversal) in experiment [6] (H69AR cells + 2 uM doxorubicin) is -3.7% (inactive). The figures for the inhibition in experiment [7] and in experiment [8] were -3.07% (inactive) and 3.93% (inactive), respectively.

For the compound `COc1ccc(CCN2C(=O)CCC2(C)C(=O)NCc2cccnc2)cc1OC` (stereo not given), the viability in experiment [1] was 106%; in experiment [3], 106% (inactive); in experiment [4], 109% (inactive); in experiment [5], 89.2% (inactive); in experiment [6] (setting [9]) it was 88%; in experiment [6] (setting [10]) it was 89.2%. Besides, in experiment [2], the Her2 level was 91% (inactive). Besides, in experiment [6] (H69AR cells + 2 uM doxorubicin), the differential viability (reversal) is 1.2% (inactive). Besides, the inhibition was -2.86% (inactive) in experiment [7] and -2.22% (inactive) in experiment [8].

With `O=c1c2ccccc2nc(SCc2cn3ccsc3n2)n1-c1ccc(F)cc1`, the viability in experiment [1] is 73%; in experiment [3], 73% (inactive); in experiment [4], 64.6% (inactive); in experiment [5], 102% (inactive); in experiment [6] (setting [9]), 115%; in experiment [6] (setting [10]), 102%. For the same compound, the Her2 level in experiment [2] was 102% (inactive). For the same compound, the differential viability (reversal) in experiment [6] (H69AR cells + 2 uM doxorubicin) was -13.3% (inactive). For the same compound, the results for the inhibition in experiment [7] and in experiment [8] were -6.44% (inactive) and 1.43% (inactive), respectively.

Turning to `CCOC(=O)CSc1nc2ccccc2c(=O)n1NC(=O)c1ccccc1`, the viability was 120% in experiment [1]; 120% (inactive) in experiment [3]; 86.6% (inactive) in experiment [4]; 87.4% (inactive) in experiment [5]; 80.4% in experiment [6] (setting [9]); 87.4% in experiment [6] (setting [10]). Further, the Her2 level in experiment [2] is 78% (inactive). Moreover, the differential viability (reversal) in experiment [6] (H69AR cells + 2 uM doxorubicin) is 7% (inactive). Moreover, the results for the inhibition in experiment [7] and in experiment [8] were -3.29% (inactive) and -1.75% (inactive), respectively.

`COC(=O)c1cc(=O)n2c(-c3ccc(OC)cc3)csc2n1`: the viability in experiment [1] was 110%; in experiment [3], 110% (inactive); in experiment [4] it was 96.2% (inactive); in experiment [5] it was 92.6% (inactive); in experiment [6] (setting [9]), 82.1%; in experiment [6] (setting [10]), 92.6%. Moreover, in experiment [2], the Her2 level was 97.5% (inactive). Besides, the differential viability (reversal) in experiment [6] (H69AR cells + 2 uM doxorubicin) was 10.6% (inactive). For the same compound, the inhibition in experiment [7] is -4.8% (inactive); in experiment [8], -0.16% (inactive).

Regarding `CC(C)(C)c1ccc(O)c(N)c1`, the viability is 86% in experiment [1]; 86% (inactive) in experiment [3]; 106% (inactive) in experiment [4]; 94.2% (inactive) in experiment [5]; 95.1% in experiment [6] (setting [9]); 94.2% in experiment [6] (setting [10]). Besides, the Her2 level in experiment [2] was 93.5% (inactive). Also, the differential viability (reversal) in experiment [6] (H69AR cells + 2 uM doxorubicin) is -0.85% (inactive). The values for the inhibition in experiment [7] and in experiment [8] were -5.21% (inactive) and -3.33% (inactive), respectively.

As to `COc1cc(C2C(C#N)=C(C)NC3=C2C(=O)CC(C)(C)C3)ccc1O` (stereo not given), the viability in experiment [1] is 100%; in experiment [3], 100% (inactive); in experiment [4], 94.7% (inactive); in experiment [5], 101% (inactive); in experiment [6] (setting [9]), 97.1%; in experiment [6] (setting [10]), 101%. Further, the Her2 level in experiment [2] is 84% (inactive). For the same compound, the differential viability (reversal) in experiment [6] (H69AR cells + 2 uM doxorubicin) was 3.54% (inactive). The inhibition in experiment [7] was -6.13% (inactive); in experiment [8] it was -7.46% (inactive).

`CC(=O)Nc1sc2c(c1C#N)CCCCC2`: the viability is 132% in experiment [1]; 132% (inactive) in experiment [3]; 82.2% (inactive) in experiment [4]; 95.6% (inactive) in experiment [5]; 90.2% in experiment [6] (setting [9]); 95.6% in experiment [6] (setting [10]). Also, the Her2 level in experiment [2] was 113% (inactive). For the same compound, the differential viability (reversal) in experiment [6] (H69AR cells + 2 uM doxorubicin) was 5.43% (inactive). In addition, the inhibition is -4.93% (inactive) in experiment [7] and -2.54% (inactive) in experiment [8].

In the case of `O=C(CN(Cc1cccs1)C(=O)CNS(=O)(=O)c1ccccc1)NCc1ccco1`, the viability in experiment [1] was 98%; in experiment [3], 98% (inactive); in experiment [4], 101% (inactive); in experiment [5], 101% (inactive); in experiment [6] (setting [9]) it was 88%; in experiment [6] (setting [10]), 101%. The Her2 level in experiment [2] is 96.5% (inactive). In experiment [6] (H69AR cells + 2 uM doxorubicin), the differential viability (reversal) is 12.7% (inactive). In addition, the inhibition in experiment [7] is 0.13% (inactive); in experiment [8] it was -3.33% (inactive).

Turning to `CCOC(=O)C1(C(=O)OCC)C(c2ccccc2)CC(O)N1C(C)=O` (stereo not given), the viability is 116% in experiment [1]; 116% (inactive) in experiment [3]; 89.1% (inactive) in experiment [4]; 86.2% (inactive) in experiment [5]; 80% in experiment [6] (setting [9]); 86.2% in experiment [6] (setting [10]). The Her2 level in experiment [2] is 95% (inactive). For the same compound, the differential viability (reversal) in experiment [6] (H69AR cells + 2 uM doxorubicin) was 6.16% (inactive). Moreover, the figures for the inhibition in experiment [7] and in experiment [8] were -6.18% (inactive) and 2.54% (inactive), respectively.

These data come from PubChem BioAssay.
